# Screening data (PubChem)
# CCR6 antagonist = blocks CCL20-driven beta-arrestin recruitment at human CCR6. 0.49% of 340,000 active. P51684. CHO-K1 CCR6 PathHunter beta-arrestin, luminescence, CCL20-stimulated. AID 493098. inhibition, % at 20 µM;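 active means compounds whose inhibition of the agonist-driven luminescence signal at 20 µM reaches about 50%, limit read from the data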;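 further: cells stimulated with CCL20 at 14 nM final; plate controls were DMSO with CCL20 for no effect and DMSO without agonist for full effect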
# Target sequence (P51684 whole entry, looked up): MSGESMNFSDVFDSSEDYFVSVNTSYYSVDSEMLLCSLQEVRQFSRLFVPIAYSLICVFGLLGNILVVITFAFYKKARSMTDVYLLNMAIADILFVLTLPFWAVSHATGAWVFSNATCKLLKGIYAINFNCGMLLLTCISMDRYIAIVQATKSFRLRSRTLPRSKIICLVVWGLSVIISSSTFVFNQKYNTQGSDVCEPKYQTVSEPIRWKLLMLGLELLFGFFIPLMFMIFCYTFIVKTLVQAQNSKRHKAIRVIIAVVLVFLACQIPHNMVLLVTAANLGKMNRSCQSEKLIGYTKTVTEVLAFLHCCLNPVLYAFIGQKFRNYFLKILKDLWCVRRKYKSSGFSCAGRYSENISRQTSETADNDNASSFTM
# EBI2 antag = EBI2 (human) antagonism. P32249. EBI2 beta-arrestin recruitment, luminescence, 7a,25-OHC stimulated. inhibition, % at 5 µM. 0.81% of 360,000 active; in the data active means inhibition above about 38%;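 further: enzyme fragment complementation signal reports receptor beta-arrestin coupling in cells; 0% = agonist plus DMSO wells and 100% = wells without agonist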
# APJ antag = APJ receptor antagonism. P35414. CHO-K1 APJ beta-arrestin complementation, luminescence. inhibition, % at 20 µM. 0.32% of 330,000 active;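 active means inhibition above about 40% at 20 µM, limit read from the data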;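 further: cells challenged with 10 nM apelin-13 agonist together with compound; plate controls were apelin-13 plus DMSO wells for no effect and DMSO wells lacking apelin-13 for full effect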
# hiPSC survival = enhancers of human iPSC single-cell survival; survival enhancement, % at 20 µM; 0.044% of 360,000 active; hiPSC single-cell survival, ATPlite luminescence; 100% = ROCK inhibitor wells, 0% = DMSO; in the data active means survival enhancement above about 18%;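 further: cells exposed to compounds for 16 hours before the ATP read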
# CXCR6 block = CXCR6 (human) receptor inhibition; inhibition, % at 20 µM; 0.36% of 360,000 active; CHO-K1 PathHunter CXCR6 beta-arrestin, luminescence; AID 602244; in the data active means inhibition above about 34%, passing the limit was not always enough;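 further: antagonist mode with CXCL16 agonist at 10 nM final; 0% = 10 nM CXCL16 with DMSO and 100% = unstimulated wells without agonist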
# Target sequence (O00574 whole entry, looked up): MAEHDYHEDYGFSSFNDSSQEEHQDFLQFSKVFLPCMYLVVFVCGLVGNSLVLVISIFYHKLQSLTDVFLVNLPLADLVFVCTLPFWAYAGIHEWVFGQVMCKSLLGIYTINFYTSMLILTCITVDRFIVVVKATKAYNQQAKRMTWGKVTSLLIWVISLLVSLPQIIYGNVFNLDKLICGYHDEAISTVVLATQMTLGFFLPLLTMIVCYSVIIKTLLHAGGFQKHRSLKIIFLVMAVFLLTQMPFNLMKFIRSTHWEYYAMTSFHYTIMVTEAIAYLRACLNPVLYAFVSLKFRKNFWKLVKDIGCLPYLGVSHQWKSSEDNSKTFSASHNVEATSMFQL
# APJ agonist = activates the human apelin receptor APJ; CHO-K1 APJ PathHunter beta-arrestin, luminescence; 0% DMSO wells, 100% apelin; P35414; activation, % at 20 µM; 0.11% of 330,000 active;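 active means activation more than six SD over the plate average, tested at 20 µM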;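 further: 0% = DMSO alone and 100% = apelin-13 at 10 nM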
#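 Assay system: CHO-K1 APJ beta-arrestin complementation cell line / Compound: single test compound dose, 20 µM final, 1% DMSO / Times: overnight seeding, 90 min compound at 25 °C, 1 h detection / Technique: beta-gal luminescence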
# EBI2 conf = EBI2 (human) antagonism, single concentration confirmation | shares compounds with EBI2 antag | EBI2 beta-arrestin luminescence, 7a,25-OHC antagonism | inhibition, % at 5 µM | 29% of 2,400 active;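 active means inhibition of at least 50%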
# EBI2 ag = counter-screen for EBI2 antagonists: EBI2 agonist activity; EBI2-expressing cells, agonist mode, luminescence, 60 min; 0% vehicle, 100% 7α,25-dihydroxycholesterol control; activation, % at 5 µM; 2,400 tested, under 10 active; AID 652000; shares compounds with EBI2 antag;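 active means activation of at least 50%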
# bGal cs = inhibits E. coli beta-galactosidase, counter-screen for EBI2 antagonists; shares compounds with EBI2 antag; purified beta-galactosidase, luminescent Galacton Star, 15 min; inhibition, % at 5 µM; 1% of 2,400 active; AID 652176;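 active means replicate-average signal at least 3 plate SD below neutral wells, shown as high inhibition, flagging enzyme-inhibiting false positives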;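 further: 0% = DMSO wells with enzyme and 100% = wells lacking enzyme; higher means stronger loss of beta-gal luminescence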
# An asterisk follows results filed as active; nt = no result given. Shown are actives, neighbours in structure and some others; about 1.5% of the full set was active somewhere.
SMILES,CCR6 antagonist,EBI2 antag,APJ antag,hiPSC survival,CXCR6 block,APJ agonist,EBI2 conf,EBI2 ag,bGal cs
COc1ccc(NC(=O)c2sc(SC)nc2N)cc1,8.0,6.4,7.3,0.6,-1.4,4.9,nt,nt,nt
COCCCN(Cc1ccco1)C(=O)Cn1ncc2c(=O)oc3ccc(C)cc3c21,10.9,54.9*,-10.6,0.3,-6.9,-0.9,39.7,-1.5,-11.8
Fc1cccc(NC(=S)NNc2ccccc2)c1,15.7,-9.5,-15.7,-0.3,7.0,0.7,nt,nt,nt
Cc1ccc(OCC(=O)N2CCN(c3nnc(-c4ccc(C)cc4)c4ccccc34)CC2)cc1,26.0,87.1*,23.4,0.3,2.4,-0.1,83.7*,0.8,6.9
CCS(=O)c1ccccc1C(=O)OCC(=O)Nc1ccc2ccccc2c1 (stereo not drawn),5.3,10.9,-8.9,-0.3,-7.5,-1.8,nt,nt,nt
Cc1ccc2[nH]c(C(=O)N3CCN(c4cccc(Cl)c4)CC3)cc2c1,-14.6,54.2*,-28.3,-0.8,-5.7,-1.8,46.9,0.2,5.8
COc1ccc(CNC(=O)/C=C/c2ccc(OCCCF)cc2)cc1OC,5.8,-2.4,-3.7,-1.0,6.4,3.0,nt,nt,nt
C[C@H](NC(=O)c1ccccc1Cl)C(=O)OCc1cn2cc(Cl)ccc2n1,-8.8,-3.1,-1.1,-0.5,-2.6,-1.8,nt,nt,nt
Cc1ccc(/C=C/C(=O)OCC(=O)NC(=O)NCc2ccccc2)cc1,8.2,46.3*,-15.7,-1.7,8.1,-2.0,14.1,-0.6,-6.9
COc1cc2c(cc1OC)CN(C(=O)CNS(=O)(=O)c1ccc(C)c(C)c1)CC2,1.1,3.7,1.7,0.6,-1.9,-1.1,nt,nt,nt
COc1ccc(CCNc2ccncn2)cc1,8.9,2.1,22.9,-1.1,-2.5,0.7,nt,nt,nt
C/C(=C\C(=O)c1ccc(Br)cc1)NNC(=O)c1ccc(O)cc1,42.4,-2.0,37.5,-0.5,11.5,-2.0,nt,nt,nt
O=C1CC(c2ccc(F)cc2)CC2=C1C=Nc1ccccc1N2 (stereo not drawn),1.9,80.6*,28.7,-0.5,-7.4,-4.8,43.3,1.0,6.8
Cc1noc(C)c1C(=O)N1CCN(C(=O)c2sc3cc(Cl)ccc3c2Cl)CC1,8.4,42.4*,0.3,-0.3,-0.1,-4.0,14.5,-1.3,-8.3
O=C(COc1ccc2ccccc2c1)N1CCN(C(=O)c2ccco2)CC1,8.1,72.5*,-0.7,0.4,-11.8,-3.4,49.7,-0.8,-6.3
O=C(c1cc2ccccc2o1)N1CCN(S(=O)(=O)c2c(F)cccc2F)CC1,10.8,63.3*,3.7,-0.5,2.0,-3.2,42.5,-0.1,4.6
Cc1ccc(C)c(S(=O)(=O)NCc2ccc3c(c2)OCO3)c1,9.1,4.5,15.7,-0.7,11.6,3.0,nt,nt,nt
Cc1ccc2oc(=O)c3cnn(CC(=O)N4CCCc5ccccc54)c3c2c1,4.5,52.6*,6.2,1.6,6.6,-0.5,22.2,-0.4,-13.6
COc1cc(-c2nnc(COc3ccc4cc(Br)ccc4c3)o2)cc(OC)c1OC,7.9,55.5*,15.3,-0.3,2.8,-0.9,14.2,1.0,0.9
CCN(C(=O)COC(=O)c1cc2ccccc2cc1OC)c1c(N)n(Cc2ccccc2)c(=O)[nH]c1=O,12.6,1.6,nt,1.8,-0.5,nt,nt,nt,nt
COc1cccc(NC(=O)C(Sc2nnc(Nc3ccccc3C)s2)c2ccccc2)c1 (stereo not drawn),20.7,46.3*,-8.9,0.3,9.4,-2.1,8.0,-0.4,-10.1
COc1ccc(NC(=O)CSc2ccccn2)cc1OC,-10.1,-4.2,2.4,6.8,-2.3,-0.4,nt,nt,nt
O=C(/C=C/c1ccc(OCCCF)cc1)NCc1ccc(Cl)c(Cl)c1,9.8,44.3*,-7.0,2.2,-1.0,3.4,39.9,0.1,5.2
Cc1ccc2oc(=O)c3cnn(CC(=O)N4CCN(c5ccccc5)CC4)c3c2c1,23.9,22.6,11.0,0.2,8.2,3.9,nt,nt,nt
COc1ccc2c(c1)c1nc3ccccc3nc1n2Cc1ccc(OC(C)C)c(OC)c1,17.2,25.8,4.0,3.8,3.3,-4.7,nt,nt,nt
SMILES,CCR6 antagonist,EBI2 antag,APJ antag,hiPSC survival,CXCR6 block,APJ agonist,EBI2 conf,EBI2 ag,bGal cs
O=C(Nc1ccc(Oc2ccccc2)nc1)C1CCCCN1Cc1ccco1 (stereo not drawn),15.4,54.4*,3.9,0.0,-5.2,-0.7,24.8,0.2,3.6
COc1cc(/C=C2\CC/C(=C\c3cc(OC)c(OC)c(OC)c3)C2=O)cc(OC)c1OC,2.2,32.9,16.7,-3.5,4.4,-3.3,nt,nt,nt
CN1CCN(C(=O)c2cc3sc4ccccc4c3s2)CC1,12.9,95.4*,-12.2,-0.6,1.7,-3.9,70.4*,-0.9,-12.5
COc1ccccc1OCC(O)Cn1nc(C)cc1C (stereo not drawn),4.7,-5.0,13.5,-2.1,-5.8,-0.5,nt,nt,nt
CCC(=O)N1CCC1(C)C(=O)Nc1ccc2nc(C)ccc2c1 (stereo not drawn),nt,-3.6,nt,-1.8,-6.1,nt,nt,nt,nt
Cc1ccc(CNC(=O)C2CCN(S(=O)(=O)c3ccc4c(c3)OCCCO4)CC2)cc1,9.1,78.8*,5.8,1.6,2.8,-0.6,66.9*,1.8,8.3
COc1ccc(NC(=O)C2(C)CCN2C(=O)C(C)C)cc1F (stereo not drawn),nt,8.5,nt,1.7,2.3,nt,nt,nt,nt
O=C1Nc2ccccc2/C1=N\N=C\c1ccc(O)c(O)c1,35.3,0.1,33.7,0.6,32.5,-0.8,nt,nt,nt
CN1c2ccccc2C2(C)CCCC3=Cc4cccc([N+](=O)[O-])c4OC312 (stereo not drawn),27.6,41.2*,15.2,-1.8,13.4,-3.8,0.2,-1.4,-10.7
CCOC(=O)C(C(=O)Cc1ccccc1)c1ccccc1 (stereo not drawn),15.1,-0.5,nt,-1.2,-7.4,nt,nt,nt,nt
Cc1c(N2C(=O)/C(=C\c3ccccc3O)SC2=S)c(=O)n(-c2ccccc2)n1C,18.0,3.1,2.6,-0.8,26.3,-1.0,nt,nt,nt
Cc1cc(C)c2cc(C(=O)N3CCN(c4ncccc4C(F)(F)F)CC3)[nH]c2c1,1.6,77.1*,2.4,-0.8,-5.7,-3.7,46.1,-0.3,-9.4
C[C@@]12C(C[C@H](O)[C@@]34C[C@@H](CCC13)[C@@H](CO)C4=O)[C@](C)(C(=O)O)CC[C@@H]2O (stereo partly drawn),nt,-8.3,nt,1.0,-6.1,nt,nt,nt,nt
O=C(c1cc(Br)c(Br)s1)N1CCN(C/C=C/c2ccccc2)CC1,14.6,65.0*,4.2,4.7,3.4,1.6,35.0,0.0,2.5
COc1ccc(NC(=O)C2CCC(CNS(=O)(=O)c3cccs3)CC2)cc1 (stereo not drawn),14.1,46.7*,4.0,-0.8,-11.7,-2.1,16.3,1.1,5.3
